Source: ChEMBL document CHEMBL2396655, “Design, synthesis, and biological evaluation of (E)-N-aryl-2-arylethenesulfonamide analogues as potent and orally bioavailable microtubule-targeted anticancer agents” (J Med Chem, 2013)
The source made the active and inactive calls. The calls are words filed in the database; no cut-off is given here.

Tests used:
CCRF-CEM = assay: Resistance factor, ratio of GI50 for multidrug-resistant human CEM/C2 cells to GI50 for human CEM cells; assay type: functional
K562 = assay: Cytotoxicity against human K562 cells after 96 hrs by trypan blue exclusion assay; assay type: functional, cell-based
Procedure, shortened: (§1)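 Cells were grown in DMEM or RPMI with 10% FBS and plated at 2.5×10⁴ cells/well in 12-well dishes. Compounds were added 24 h later at various concentrations. After 96 h, viable cells were counted by trypan blue exclusion from duplicate wells. Results are the mean of two independent experiments.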

[1] = Cytotoxicity against human Caco2 cells after 1 hr by Alamar Blue assay; assay type: cell-based; conditions: Caco-2 cells, read-out: LD50
[2] = Cytotoxicity against human NAMALWA cells after 96 hrs by trypan blue exclusion assay; assay type: functional; conditions: NAMALVA; procedure, shortened: as §1
MDCK = assay: Apparent permeability from basolateral to apical side in MDCK cells expressing MDR-1 at 10 uM after 90 mins by LC-MS/MS analysis; assay type: ADME, cell-based, Canis lupus familiaris; conditions: dog, 1.5 h
Procedure, shortened: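 MDCK-MDR1 (Pgp-expressing) monolayers were used 3–4 days post-seeding, only if TEER exceeded 1000 Ω·cm² before and after the run. Compound starting concentration was 10 μM. Transport was measured A→B and B→A over 90 min and quantified by LC/MS/MS. Apparent permeabilities gave the efflux ratio.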

BT-20 = assay: Antitumor activity against human BT20 cells xenografted in NCR-nu/nu mouse assessed as reduction in tumor volume at 20 mg/kg, ip treated 3 times a week for 2 weeks measured on alternate days for 14 days; assay type: functional, organism-based; set-up: dose 20 mg/kg
Procedure, shortened: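 Female athymic NCr-nu/nu mice were implanted subcutaneously in the hind leg with 0.5–1.0×10⁷ BT20 cells. Mice were paired once tumours reached about 100–150 mm³ (vehicle N=7, treated N=8). Dosing was 20 mg/kg IP in DMSO (0.1 mL), 3×/week for 2 weeks. Calipers measured two dimensions; volume = L×S²×π/6. Body weight was recorded at each measurement.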

2008 = assay: Resistance factor, ratio of GI50 for paclitaxel-resistant human 2008/17/4 cells to GI50 for human 2008 cells; assay type: functional
Tubulin (Homo sapiens) = Tubulin (Homo sapiens) (UniProt P68371+Q9H4B7+P0DPH7+P68366+Q13509+Q71U36+P04350+Q3ZCM7+P07437+P68363+Q9BQE3+Q6PEY2+Q13885+Q9BVA1+Q9BUF5); assay: Inhibition of tubulin polymerization in human DU145 cells at 10 to 50 nM pretreated with paclitaxel for 24 hrs followed by compound treatment for 4 hrs by Western blotting analysis; assay type: cell-based; conditions: DU-145
Procedure, shortened: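 DU145 cells were plated at 1.0×10⁴/well and treated for 24 h. Alternatively, cells were pretreated with paclitaxel for 24 h, then exposed to compound for 4 h. Cells were lysed in hypotonic buffer (1 mM MgCl₂, 2 mM EGTA, Tris pH 6.6, 0.5% NP40, protease inhibitors) and spun 10 min at 14,000 rpm. Pellet (polymerized) and supernatant (soluble) fractions were blotted for α-tubulin.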

Bos taurus = species on record: Bos taurus; assay: Inhibition of bovine brain tubulin assessed as destabilization of microtubule polymerization at 10 uM over 40 mins by spectrophotometric analysis
Procedure, shortened: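 Purified bovine brain tubulin was incubated at 37 °C with 10 μM compound, DMSO or reference agents. Polymerization was followed as rising absorbance at 340 nm over 40 min. Data are representative of three independent experiments.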

Mus musculus = assay: Toxicity in NCR-nu/nu mouse assessed as reduction in body weight at 20 mg/kg, ip treated 3 times a week for 2 weeks measured on alternate days for 14 days; assay type: organism-based; set-up: dose 20 mg/kg, route intraperitoneal; conditions: in vivo, 336 h
Procedure, shortened: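 Female athymic NCr-nu/nu mice bearing subcutaneous BT20 hind-leg tumors (~100–150 mm³) were given 20 mg/kg IP in DMSO (0.1 mL), 3 times a week for 2 weeks (N=8; vehicle N=7).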

Tubulin (Sus scrofa) = Tubulin (Sus scrofa) (UniProt P02554+P02550); assay: Competitive binding affinity to pig brain tubulin paclitaxel binding site at 0.1 to 100 uM after 1 hr by mass spectrophotometric analysis in presence of paclitaxel and GTP
Procedure, shortened: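 Porcine brain tubulin (1.0 mg/mL) in PIPES 80 mM, MgCl₂ 2 mM, EGTA 0.5 mM, pH 6.9, at 37 °C. […] Competitor was 0.1–100 μM for 1 h. Unbound ligand in the 30 kDa ultrafiltrate was measured by MS. Runs were in triplicate; IC50 came from a Hill fit.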

MIA PaCa-2 = assay: Antitumor activity against human MIAPaCa2 cells assessed as inhibition of anchorage-independent growth after 3 weeks by NBT staining-based soft agar assay; assay type: functional, cell-based
Procedure, shortened: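 MIA-PaCa-2 cells (1.0×10⁵) in growth medium with compound were mixed into 0.4% Noble top agar over a 0.8% bottom layer. Each concentration was plated in triplicate. Plates were incubated 3 weeks at 37 °C, 5% CO₂, then stained with 0.05% nitroblue tetrazolium for 48 h and photographed.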

DU-145 [3] = assay: Mitotoic arrest in human DU145 cells assessed as complete depolymerization of microtubule cytoskeleton at 25 nM after 24 hrs by FITC and propidium iodide staining-based confocal laser microscopic analysis; assay type: functional, cell-based
Procedure, shortened: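 DU145 cells grown on glass coverslips, exposed to 0.025 μM for 24 h, fixed in 4% paraformaldehyde, permeabilized in PBS with 10% FBS/0.1% Triton X-100, stained with FITC-conjugated anti-α-tubulin (DM1A, 1 h, 37 °C) and propidium iodide (1 μg/mL, 5 min), then imaged by confocal microscopy (60× objective, XYZ-sectioning); DMSO-treated cells as vehicle.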

DU-145 [4] = assay: Induction of apoptosis in human DU145 cells assessed as increase in PARP cleavage at 10 to 20 nM after 24 to 72 hrs by Western blotting analysis; assay type: functional, cell-based
Procedure, shortened: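 DU145 cells were plated at 1.0×10⁶ per plate and treated 24 h later with DMSO or increasing concentrations, then harvested at set time points. Cells were lysed in 0.1% Triton X-100 buffer with protease inhibitors. Equal protein was run on 10% SDS-PAGE, blotted with anti-PARP and detected with IRDye 800 secondary on Odyssey.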

DU-145 [5] = assay: Cell cycle arrest in human DU145 cells assessed as accumulation at G2/M phase at 0.005 uM after 24 hrs by propidium iodide staining-based FACS flow cytometric analysis; assay type: functional
Procedure, shortened: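 DU145 cells were plated at 1.0×10⁶ per dish in DMEM/10% FBS and treated 24 h later with increasing concentrations. After 24 h, attached and floating cells were pooled and fixed in ice-cold 70% ethanol for at least 24 h. Cells were stained with propidium iodide (50 μg/mL) plus RNase A for 30 min at 37 °C, then read on a FACScan with cell-cycle modelling.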

Plasma = assay: Plasma protein binding in dog at 10 to 50 uM by equilibrium dialysis; assay type: ADME, cell-free, Canis lupus familiaris
Liver = assay: Metabolic stability in dog liver S9 fraction assessed as compound remaining at 10 uM after 1 hr by LC-MS/MS analysis; assay type: ADME, subcellular, Canis lupus familiaris; conditions: s9, 1 h
Procedure, shortened: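 Compound at 10 μM was incubated with rat, dog or human liver S9 fraction (1 mg/mL) for 0, 30 and 60 min. Parent remaining at 1 h was quantified by LC-MS/MS.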

With `COc1cc(OC)c(/C=C/S(=O)(=O)Nc2ccc(OC)c(N)c2)c(OC)c1` the RatioGI50 (CCRF-CEM) was 1, the Activity (K562) was “Dose-dependent effect” and the GI50 (K562; K562, 96 h) was 0.003 µM. For the same molecule, the IC50 (K562; K562, 96 h) was 0.003 µM, the CC50 at 1 h [1] was over 1000 µM and the GI50 [2] was 0.008 µM. For the same molecule, the Papp (MDCK) was 72 ×10⁻⁶ cm/s, the Activity (BT-20) was “Active” and the RatioGI50 2008 was 1. The inhibition (Tubulin (Homo sapiens)) was “Active”, the inhibition (Bos taurus) was “Active” and the Activity (Mus musculus) was “Non-toxic”. The Activity (Tubulin (Sus scrofa)) was “inactive”, the inhibition (MIA PaCa-2) was “Dose-dependent effect” and the Activity (DU-145 [3]) was “Active”. For the same molecule, the Activity (DU-145 [4]) was “Active”, the Activity (DU-145 [5]) was “Active” and the PPB (Plasma) was 98.48%. For the same molecule, the Stability (Liver) was 57%.
